Activity calls are given as the source filed them. No cut-off for these calls is given here.

This note sets out measurements from ChEMBL document CHEMBL3112520, “Synthesis and biological evaluation of 2,5-di(7-indolyl)-1,3,4-oxadiazoles, and 2- and 7-indolyl 2-(1,3,4-thiadiazolyl)ketones as antimicrobials” (Bioorg Med Chem, 2014).

One data set relates to Bacillus subtilis. The data set can be described thus: Antibacterial activity against Bacillus subtilis 168 assessed as growth inhibition at late exponential phase at 200 uM after 16 hrs. The format is functional. To be noted: for growth inhibition (GI): subsp. subtilis str. 168; for inhibition of growth at 200 µM: subsp. subtilis str. 168, 16 h, read-out: GI. The essentials:
(§1)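 Compounds were made up as 50 mM DMSO stocks and diluted in LB medium to 200 µM. Cultures were grown at 37 °C with 600 rpm shaking. OD600 was read every 10 min for 16 h, with LB as the blank. Samples were run in triplicate, and growth curves were compared with cells given equal amounts of DMSO.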

The nature of data set [1]: Inhibition of RNA polymerase-sigma factor (unknown origin) interaction at 15 uM after 1 hr by ELISA. In outline:
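ELISA: purified full-length σA (250 nM in PBS) was coated overnight at 4 °C, then blocked with 1% (w/v) BSA in PBS at room temperature. After PBS/Tween-20 washes, rabbit anti-GST (1:2000) and then HRP goat anti-rabbit (1:2000) were each applied for 1 h at room temperature. TMB substrate was added, shaken for 6 min at room temperature, and absorbance read at 600 nm.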
A general note: In an ELISA, binding on a coated surface is turned into a signal by an enzyme label.

A further data set concerns Escherichia coli. Put plainly: Antibacterial activity against Escherichia coli DH5[alpha] assessed as growth inhibition at late exponential phase at 200 uM after 16 hrs. It is filed as functional. Particulars: for inhibition of growth at 200 µM: read-out: GI. The essentials: as §1
Data set [2] in a line: Solubility of the compound. The format is physicochemical.

As usually defined, the inhibition is the drop in the measured response relative to a control, in per cent. A lower inhibition goes with a response near the control. Consider `COc1cc(OC)c2c(-c3ccc(Cl)cc3)c(C(=O)c3nnc(N(C)C)s3)[nH]c2c1`, for which, in the data set with Bacillus subtilis, the “growth inhibition (GI)” value was “inactive”. The molecule also had an inhibition in data set [1] of 17.2%. In addition, the inhibition of growth at 200 µM in the data set on Escherichia coli was found to be 10.6%.

For `COc1cc(OC)c2c(-c3ccc(Br)cc3)c[nH]c2c1C(=O)NNC(=O)c1c(OC)cc(OC)c2c(-c3ccc(Br)cc3)c[nH]c12`, the inhibition of growth at 200 µM came to 14.3% with Bacillus subtilis and 37.4% in the data set on Escherichia coli. Besides, the inhibition in data set [1] is 39.5%.

With `COc1cc(OC)c2c(-c3ccccc3)c(-c3ccccc3)[nH]c2c1C(=O)NNC(=O)c1c(OC)cc(OC)c2c(-c3ccccc3)c(-c3ccccc3)[nH]c12`, the solubility entry in data set [2] is given as “ND(Insoluble)”.

On to `COc1cc(OC)c2c(-c3ccccc3)c(-c3ccccc3)[nH]c2c1-c1nnc(-c2nnc(-c3c(OC)cc(OC)c4c(-c5ccccc5)c(-c5ccccc5)[nH]c34)o2)o1`, for which the solubility result in data set [2] is reported as “ND(Insoluble)”.

For `COc1cc(OC)c2c(-c3ccc(Br)cc3)c(C(=O)c3nnc(N(C)C)s3)[nH]c2c1`, in the data set on Bacillus subtilis, the “growth inhibition (GI)” value was “inactive”. Also, the inhibition in data set [1] was found to be 19%. Also, the inhibition of growth at 200 µM with Escherichia coli turned out to be 16.8%.

As to `COc1cc(OC)c2c(-c3ccccc3)c(-c3ccccc3)[nH]c2c1C(=O)C(=O)NNC(=O)C(=O)c1c(OC)cc(OC)c2c(-c3ccccc3)c(-c3ccccc3)[nH]c12`, the solubility entry in data set [2] was “ND(Insoluble)”.

Regarding `COc1cc(OC)c2c(-c3ccccc3)c(-c3ccccc3)[nH]c2c1-c1nnc(-c2c(OC)cc(OC)c3c(-c4ccccc4)c(-c4ccccc4)[nH]c23)o1`, the solubility result in data set [2] is “ND(Insoluble)”.

`COc1cc(OC)c2c(-c3ccc(Cl)cc3)c[nH]c2c1C(=O)NNC(=O)c1c(OC)cc(OC)c2c(-c3ccc(Cl)cc3)c[nH]c12`: in the data set on Bacillus subtilis, the inhibition of growth at 200 µM was 29.8%. Besides, the inhibition in data set [1] stood at 62.6%. Moreover, the “growth inhibition (GI)” value with Escherichia coli is “inactive”.

As to `COc1cc(OC)c2c(-c3ccc(Cl)cc3)c[nH]c2c1-c1nnc(-c2c(OC)cc(OC)c3c(-c4ccc(Cl)cc4)c[nH]c23)o1`, the “growth inhibition (GI)” value with Bacillus subtilis and with Escherichia coli was “inactive” throughout. This molecule also displayed an inhibition in data set [1] of 17.8%.

Regarding `COc1cc(OC)c2c(-c3ccc(Br)cc3)c(C(=O)C(=O)NNC(=S)N(C)C)[nH]c2c1`, the results for the inhibition of growth at 200 µM in the data set on Bacillus subtilis and in the data set with Escherichia coli were 69.9% and 70%, respectively. Besides, the inhibition in data set [1] stood at 20.8%.

Consider `COc1cc(OC)c2c(-c3ccc(Cl)cc3)c(C(=O)C(=O)NNC(=S)N(C)C)[nH]c2c1`, for which the inhibition of growth at 200 µM in the data set with Bacillus subtilis stood at 32.5%; in the data set on Escherichia coli, 47%. In data set [1], the inhibition worked out at 20.4%.

Take `COc1cc(OC)c2c(-c3ccccc3)c(-c3ccccc3)[nH]c2c1C(=O)NNC(=O)C(=O)NNC(=O)c1c(OC)cc(OC)c2c(-c3ccccc3)c(-c3ccccc3)[nH]c12`: in data set [2], the solubility entry is “ND(Insoluble)”.

On to `COc1cc(OC)c2c(-c3ccc(Br)cc3)c[nH]c2c1-c1nnc(-c2c(OC)cc(OC)c3c(-c4ccc(Br)cc4)c[nH]c23)o1`, for which the “growth inhibition (GI)” value with Bacillus subtilis and with Escherichia coli was “inactive” in each case. This molecule also gave an inhibition in data set [1] of 16.8%.
